Reference: ChEMBL document CHEMBL2203014, “Structure-Based Design of Potent and Selective CK1γ Inhibitors” (ACS Med Chem Lett, 2012)

Key:
[1] = molecular target: Glycogen synthase kinase-3 beta (Homo sapiens, UniProt P49841)
[2] = molecular target: Casein kinase I isoform alpha (Homo sapiens, UniProt P48729); experiment: Inhibition of CK1-alpha using biotin[long chain]-KKRRRAL{pS}VATLPGL substrate in presence of 8 uM ATP
[3] = molecular target: Casein kinase I isoform delta (Homo sapiens, UniProt P48730)
Chain of Casein kinase I isoform delta (P48730 whole entry, canonical isoform): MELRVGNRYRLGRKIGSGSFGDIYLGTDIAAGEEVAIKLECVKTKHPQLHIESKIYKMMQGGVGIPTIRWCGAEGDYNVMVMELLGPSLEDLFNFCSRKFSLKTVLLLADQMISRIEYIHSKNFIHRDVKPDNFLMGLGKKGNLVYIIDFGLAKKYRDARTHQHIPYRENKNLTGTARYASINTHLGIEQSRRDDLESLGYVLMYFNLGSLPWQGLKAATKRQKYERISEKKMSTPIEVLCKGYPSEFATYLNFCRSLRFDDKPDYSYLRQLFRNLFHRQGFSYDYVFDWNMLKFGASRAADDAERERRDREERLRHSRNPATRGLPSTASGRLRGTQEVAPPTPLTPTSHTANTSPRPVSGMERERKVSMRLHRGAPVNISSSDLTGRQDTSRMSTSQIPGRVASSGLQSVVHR

[4] = molecular target: T1, Casein kinase I isoform gamma-2 (Homo sapiens, UniProt P78368)
T1 sequence (P78368 whole entry, canonical isoform): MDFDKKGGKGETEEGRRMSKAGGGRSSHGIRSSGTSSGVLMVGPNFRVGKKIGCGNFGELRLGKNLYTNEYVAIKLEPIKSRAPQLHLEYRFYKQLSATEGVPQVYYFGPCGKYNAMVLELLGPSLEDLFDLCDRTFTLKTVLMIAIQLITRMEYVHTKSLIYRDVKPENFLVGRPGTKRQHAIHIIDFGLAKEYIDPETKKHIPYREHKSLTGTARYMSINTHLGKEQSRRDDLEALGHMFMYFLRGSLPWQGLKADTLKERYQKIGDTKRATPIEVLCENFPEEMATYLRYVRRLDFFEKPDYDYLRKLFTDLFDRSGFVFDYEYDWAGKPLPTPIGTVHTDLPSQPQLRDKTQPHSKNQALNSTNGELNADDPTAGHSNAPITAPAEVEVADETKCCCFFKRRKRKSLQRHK

[5] = molecular target: T1, Casein kinase I isoform gamma-2; experiment: Inhibition of CK1-gamma2 in human RKO cell assessed as inhibition of Wnt3a-induced Wnt signaling treated 1 hr prior to Wnt3a ligand addition measured after 18 to 24 hrs by luciferase reporter gene assay
[6] = Selectivity ratio of IC50 for CK1-alpha to IC50 for CK1-gamma2
[7] = Selectivity ratio of IC50 for CK1-delta to IC50 for CK1-gamma2
[8] = molecular target: T1, Casein kinase I isoform gamma-2; experiment: Inhibition of human CK1-gamma2 in HEK293 cells assessed as inhibition of doxcycline-induced LRP6 phosphorylation after 2 hrs by electrochemiluminescence analysis; format: cell-based
[9] = Plasma concentration in HEK-293 cells xenografted in nude mouse at 50 mg/kg, po after 6 hrs; format: ADME, organism-based, HEK293; set-up: dose 50 mg/kg, route oral
Method in brief: (§1)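 Athymic nude mice carried subcutaneous tumors of HEK293 cells constitutively expressing LRP6 with doxycycline-inducible CK1γ. Doxycycline (0.5 mg/mL) was given in drinking water for 24 h to stimulate LRP6 phosphorylation, then compound was dosed orally at 50 mg/kg. Tumor and plasma were collected 6 h post-dose. Tumor phospho-LRP6 was quantified by electrochemiluminescent assay, and plasma total and unbound exposure were determined.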

Plasma = experiment: Unbound concentration in HEK293 cells xenografted in nude mouse at 50 mg/kg, po after 6 hrs; format: ADME, organism-based; set-up: dose 50 mg/kg, route oral; settings: in vivo
Method in brief: as §1

Mus musculus = experiment: Inhibition of CK1-gamma-mediated LRP6 phosphorylation in HEK293 cells xenografted in nude mouse at 50 mg/kg, po after 6 hrs by electrochemiluminescent assay; format: functional; settings: HEK293, 6 h
Method in brief: as §1

[10] = AUC in […] mouse at 30 mg/kg, po; format: ADME, organism-based; set-up: dose 30 mg/kg, route oral; settings: plasma
Method in brief: (§2)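 Oral PK in male CD1 mice, 3 animals per study, dosed at 30 mg/kg po. Vehicle: 10.0% Pluronic F68 / 30.0% HPBCD / 60.0% water with MSA, pH 2.5. Cmax, t1/2, Tmax and AUC were taken from plasma exposure.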

[11] = Tmax in […] mouse at 30 mg/kg, po; format: ADME, organism-based; set-up: dose 30 mg/kg, route oral; settings: in vivo
Method in brief: as §2

[12] = Half life in […] mouse at 30 mg/kg, po; format: ADME, organism-based; set-up: dose 30 mg/kg, route oral; settings: in vivo
Method in brief: as §2

[13] = Plasma protein binding in mouse; format: ADME, cell-free; settings: read-out: PPB (converted)
[14] = Cmax in […] mouse at 30 mg/kg, po; format: ADME, organism-based; set-up: dose 30 mg/kg, route oral; settings: in vivo
Method in brief: as §2

[15] = Intrinsic clearance in human liver microsomes at 1 uM after 30 mins; format: ADME, Microsome; settings: read-out: CLH
Method in brief: (§3)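 Liver microsome turnover (human or rat): compound at 1 μM incubated with microsomes for 30 min. Intrinsic clearance reported in μL/(min·mg).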

[16] = Plasma protein binding in rat; format: ADME, cell-free; settings: read-out: PPB (converted)
[17] = Intrinsic clearance in rat liver microsomes at 1 uM after 30 mins; format: ADME, Microsome; settings: read-out: CLH
Method in brief: as §3

Chain of Glycogen synthase kinase-3 beta (P49841 whole entry, canonical isoform): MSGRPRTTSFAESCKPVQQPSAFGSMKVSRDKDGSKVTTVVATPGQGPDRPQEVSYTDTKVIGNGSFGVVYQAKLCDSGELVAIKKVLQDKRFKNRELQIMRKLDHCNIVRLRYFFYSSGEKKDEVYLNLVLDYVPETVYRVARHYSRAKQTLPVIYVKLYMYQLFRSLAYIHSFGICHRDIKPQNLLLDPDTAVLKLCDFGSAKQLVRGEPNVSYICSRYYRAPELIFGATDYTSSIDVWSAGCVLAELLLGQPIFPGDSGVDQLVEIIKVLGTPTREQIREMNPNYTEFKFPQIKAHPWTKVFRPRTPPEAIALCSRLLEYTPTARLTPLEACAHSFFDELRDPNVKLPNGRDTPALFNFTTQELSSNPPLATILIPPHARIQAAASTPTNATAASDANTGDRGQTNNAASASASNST
Chain of Casein kinase I isoform alpha (P48729 whole entry, canonical isoform): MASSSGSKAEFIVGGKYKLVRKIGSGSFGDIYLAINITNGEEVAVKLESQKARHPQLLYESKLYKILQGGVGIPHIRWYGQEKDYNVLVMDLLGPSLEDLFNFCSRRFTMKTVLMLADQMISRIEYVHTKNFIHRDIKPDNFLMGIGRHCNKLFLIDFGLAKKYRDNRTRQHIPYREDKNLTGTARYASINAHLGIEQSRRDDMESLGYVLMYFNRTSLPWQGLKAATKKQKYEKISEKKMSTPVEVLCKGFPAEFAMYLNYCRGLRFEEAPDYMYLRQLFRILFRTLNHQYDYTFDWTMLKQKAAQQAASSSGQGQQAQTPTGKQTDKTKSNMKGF

Row | Structure (SMILES) | IC50 [1] [nM] | IC50 [2] [nM] | IC50 [3] [nM] | IC50 [4] [nM] | IC50 [5] [nM] | Ratio IC50 [6] | other results
1 | COc1cnc(OCc2ccc(F)cc2)nc1-c1cc2c([nH]1)CCNC2=O | > 30000 | 95 | 168 | 80 | – | – | –
2 | COc1cnc(/C=C/c2ccc(F)cc2)nc1-c1cc2c([nH]1)CCNC2=O | 1220 | – | – | 50 | – | – | –
3 | COc1cnc(Nc2ccccc2)nc1-c1cc2c([nH]1)CCNC2=O | 16 | – | – | 8 | – | – | –
4 | COc1cnc(-c2cnc3ccccc3c2)nc1-c1cc2c([nH]1)CCNC2=O | 1.49 | 9 | 68 | 8 | > 3330 | 1 | Ratio IC50 [7]: 8; IC50 [8]: 348 nM
5 | COc1cnc(CCc2ccc(F)cc2)nc1-c1cc2c([nH]1)CCNC2=O | 25600 | – | – | 17 | – | – | –
6 | COc1cnc(COc2ccc(F)cc2)cc1-c1cc2c([nH]1)CCNC2=O | 7830 | – | – | 5 | 584 | – | –
7 | COc1cnc(NCc2ccccc2)nc1-c1cc2c([nH]1)CCNC2=O | 98 | 19 | 22 | 33 | – | – | –
8 | COc1cnc(COc2ccc(F)cc2)nc1-c1cc2c([nH]1)CCNC2=O | 1120 | 146 | 58 | 24 | – | 6 | –
9 | COc1cnc(COc2ccc(F)c(F)c2)cc1-c1cc2c([nH]1)CCNC2=O | 10800 | 251 | 40 | 5 | 254 | 50 | concentration at 6 h [9]: 2700 nM; Concentration (Plasma): 130 nM; inhibition in vivo at 50 mg/kg (Mus musculus): 42%; AUC [10]: 15.4 µM·h; Tmax [11]: 0.33 h; half-life [12]: 2.7 h; fraction unbound [13]: 0.049; Cmax [14]: 9720 nM; microsomal CLint at 1 µM [15]: 59 µL/min/mg; fraction unbound [16]: 0.031; microsomal CLint at 1 µM [17]: 46 µL/min/mg; Ratio IC50 [7]: 8; IC50 [8]: 200 nM
10 | COc1cnc(COc2cc(F)c(F)cc2C)cc1-c1cc2c([nH]1)CCNC2=O | 38100 | – | – | 4 | 44 | – | AUC [10]: 2.1 µM·h; Tmax [11]: 1.17 h; half-life [12]: 1.4 h; fraction unbound [13]: 0.008; Cmax [14]: 560 nM; microsomal CLint at 1 µM [15]: 177 µL/min/mg; microsomal CLint at 1 µM [17]: 106 µL/min/mg; IC50 [8]: 87 nM
11 | COc1cnc(COc2ccc(F)cc2F)cc1-c1cc2c([nH]1)CCNC2=O | 4000 | 225 | 36 | 3 | 394 | 75 | Ratio IC50 [7]: 12
12 | COc1cnc(CCc2ccc(F)cc2)cc1-c1cc2c([nH]1)CCNC2=O | > 62500 | – | – | – | – | – | –
13 | COc1cnc(Oc2ccccc2)nc1-c1cc2c([nH]1)CCNC2=O | > 62500 | 18500 | 4860 | 853 | – | – | –
14 | COc1cnc(COc2ccc(F)cc2C)cc1-c1cc2c([nH]1)CCNC2=O | 53300 | 442 | 59 | 3 | 537 | 147 | Ratio IC50 [7]: 20
